Experimental data reported in ChEMBL document CHEMBL1124390, “Synthesis and antiviral activity of phosphonoacetic and phosphonoformic acid esters of 5-bromo-2'-deoxyuridine and related pyrimidine nucleosides and acyclonucleosides” (1989).

Tests used:
Type in all cases: functional
Human alphaherpesvirus 1 [1] = assay: Concentration required to reduce the number of viral plaques […] cell monolayers of herpes simplex virus type 1.
Method in brief: (§1)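 Plaque-reduction assay on Vero monkey kidney cells grown in DMEM + 10% v/v newborn bovine serum. HSV-1 strain HFEM or HSV-2 strain 3345, 50 pfu in duplicate, adsorbed at 4 °C to drained monolayers. Serum-free medium with carboxymethylcellulose plus compound dilution series added; 3 days at 37 °C. Formaldehyde fixation, Giemsa stain; ID50 interpolated from plotted results.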

Human alphaherpesvirus 2 = assay: Concentration required to reduce the number of viral plaques […] cell monolayers of herpes simplex virus type 2.; method in brief: as §1
Human alphaherpesvirus 1 [2] = assay: Concentration required to protect 50% of mice against a systemic infection of HSV-1.
Method in brief: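 Swiss albino mice (9-12 g) given test substance 0.5 mL ip at -24, 0 and +24 h relative to infection (three treatments); controls got 0.5 mL water ip on the same schedule. Infection ip with approx 10x LD50 of HSV-1. Survivors counted on day 21; PD50 derived by Reed-Muench method.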

Compound	ID50 (Human alphaherpesvirus 1 [1]) [µM]	ID50 (Human alphaherpesvirus 2) [µM]	PD50 (Human alphaherpesvirus 1 [2]) [mM/kg]
O=c1[nH]c(=O)n([C@@H]2O[C@H](CO)[C@@H](O)[C@@H]2O)cc1Br	5	5.9	–
Cc1cn(C2O[C@H](COP(=O)(O)CC(=O)O)[C@@H](O)[C@@H]2O)c(=O)[nH]c1=O (stereo partly specified)	>2000	>2000	–
Nc1ncc([C@@H]2O[C@H](COP(=O)(O)CC(=O)O)[C@@H](O)[C@H]2O)c(=O)[nH]1	780	770	–
C=Cc1cn([C@H]2C[C@H](O)[C@@H](CO)O2)c(=O)[nH]c1=O	0.8	2	–
O=C(O)CP(=O)(O)OC[C@H]1O[C@@H](n2cc(/C=C/Br)c(=O)[nH]c2=O)C[C@@H]1O	2.7	1000	–
Nc1ncnc2c1ncn2[C@H]1C[C@H](O)[C@@H](COP(=O)(O)CC(=O)O)O1	>2000	>2000	1.05
Nc1ncnc2c1ncn2[C@@H]1O[C@H](COP(=O)(O)CC(=O)O)[C@@H](O)[C@H]1O	580	–	0.4
CCc1cn([C@H]2C[C@H](O)[C@@H](COP(=O)(O)CC(=O)O)O2)c(=O)[nH]c1=O	300	700	–
O=C(O)CP(=O)(O)OC[C@H]1OC(n2ccc(=O)[nH]c2=O)[C@H](O)[C@@H]1O (stereo partly specified)	300	–	0.31
O=C(O)CP(=O)(O)OC[C@H]1OC(n2cc(I)c(=O)[nH]c2=O)[C@@H](O)[C@@H]1O (stereo partly specified)	>2000	>2000	–
Nc1nc(=O)n([C@H]2C[C@H](O)[C@@H](CO)O2)cc1Br	1.5	0.15	–
Nc1ccn(C2O[C@H](COP(=O)(O)CC(=O)O)[C@@H](O)[C@H]2O)c(=O)n1 (stereo partly specified)	1600	1200	–
O=C(O)CP(=O)(O)O [FOSFONET]	230	240	0.67
C#Cc1cn([C@H]2C[C@H](O)[C@@H](COP(=O)(O)CC(=O)O)O2)c(=O)[nH]c1=O	>200	>200	–
O=C(CP(=O)(O)O)OC[C@H]1O[C@@H](n2cc(Br)c(=O)[nH]c2=O)C[C@@H]1O	12	7.4	–
Nc1nc(O)c2ncn(C3O[C@H](COP(=O)(O)CC(=O)O)[C@@H](O)[C@H]3O)c2n1 (stereo partly specified)	>2000	>2000	0.36
C=Cc1cn(C2O[C@H](COP(=O)(O)CC(=O)O)[C@@H](O)[C@@H]2O)c(=O)[nH]c1=O (stereo partly specified)	>2000	>2000	–
Cc1cn([C@H]2C[C@H](O)[C@@H](COP(=O)(O)CC(=O)O)O2)c(=O)[nH]c1=O	400	160	0.45
O=C(O)P(=O)(O)O [FOSCARNET]	130	120	–

Compound	ID50 (Human alphaherpesvirus 1 [1]) [µM]	ID50 (Human alphaherpesvirus 2) [µM]	PD50 (Human alphaherpesvirus 1 [2]) [mM/kg]
O=C(O)CP(=O)(O)OC[C@H]1O[C@@H](n2cc(I)c(=O)[nH]c2=O)C[C@@H]1O	40	10	0.21
O=C(O)P(=O)(O)OC[C@H]1O[C@@H](n2cc(Br)c(=O)[nH]c2=O)C[C@@H]1O	4.6	0.44	–
O=c1[nH]c(=O)n([C@H]2C[C@H](O)[C@@H](CO)O2)cc1I [IDOXURIDINE]	2	2.3	–
C=Cc1cn([C@H]2C[C@H](O)[C@@H](COP(=O)(O)CC(=O)O)O2)c(=O)[nH]c1=O	14	50	–
O=c1[nH]c(=O)n([C@H]2C[C@H](O)[C@@H](CO)O2)cc1/C=C/Br [BRIVUDINE]	0.6	4.2	–
CCc1cn([C@H]2C[C@H](O)[C@@H](CO)O2)c(=O)[nH]c1=O [EDOXUDINE]	40	23	–
CC(=O)c1cn(C2O[C@H](COP(=O)(O)CC(=O)O)[C@@H](O)[C@@H]2O)c(=O)[nH]c1=O (stereo partly specified)	>2000	>2000	–
Nc1ncnc2c1ncn2[C@@H]1O[C@H](COP(=O)(O)CC(=O)O)[C@@H](O)[C@@H]1O	>2000	>2000	0.53
Nc1nc(O)c2ncn(COCCOP(=O)(O)CC(=O)O)c2n1	1800	1500	–
C#Cc1cn([C@H]2C[C@H](O)[C@@H](CO)O2)c(=O)[nH]c1=O	11	11	–
O=C(O)CP(=O)(O)OC[C@H]1OC(n2cc(Br)c(=O)[nH]c2=O)[C@@H](O)[C@@H]1O (stereo partly specified)	>2000	>2000	–
Nc1nc(=O)n([C@H]2C[C@H](O)[C@@H](COP(=O)(O)CC(=O)O)O2)cc1Br	72	15	–
O=C(O)CP(=O)(O)OC[C@H]1O[C@@H](n2cc(Br)c(=O)[nH]c2=O)C[C@@H]1O	16	1.2	0.2
Cc1cn([C@@H]2O[C@H](CO)[C@@H](O)[C@@H]2O)c(=O)[nH]c1=O	10	19	–
O=c1[nH]c(=O)n(C2O[C@H](CO)[C@@H](O)[C@@H]2O)cc1I (stereo partly specified)	13	60	–
Nc1ncnc2c1ncn2[C@@H]1O[C@H](CO)[C@@H](O)[C@@H]1O [VIDARABINE]	11	75	–
Nc1nc2c(ncn2COCCO)c(=O)[nH]1 [ACYCLOVIR]	1.3	2.2	–
O=c1[nH]c(=O)n([C@H]2C[C@H](O)[C@@H](CO)O2)cc1Br [BROXURIDINE]	2	0.7	–
